From ChEMBL document CHEMBL4725242, “Discovery of GS-9688 (Selgantolimod) as a Potent and Selective Oral Toll-Like Receptor 8 Agonist for the Treatment of Chronic Hepatitis B” (J Med Chem, 2020)

What was measured:
[1] = molecular target: T1, Toll-like receptor 8 (Homo sapiens, UniProt Q9NR97); assay: Agonist activity at TLR8 in human cryopreserved PBMC assessed as induction of IL-12p40 production measured after 24 hrs
T1 sequence (Q9NR97 whole entry): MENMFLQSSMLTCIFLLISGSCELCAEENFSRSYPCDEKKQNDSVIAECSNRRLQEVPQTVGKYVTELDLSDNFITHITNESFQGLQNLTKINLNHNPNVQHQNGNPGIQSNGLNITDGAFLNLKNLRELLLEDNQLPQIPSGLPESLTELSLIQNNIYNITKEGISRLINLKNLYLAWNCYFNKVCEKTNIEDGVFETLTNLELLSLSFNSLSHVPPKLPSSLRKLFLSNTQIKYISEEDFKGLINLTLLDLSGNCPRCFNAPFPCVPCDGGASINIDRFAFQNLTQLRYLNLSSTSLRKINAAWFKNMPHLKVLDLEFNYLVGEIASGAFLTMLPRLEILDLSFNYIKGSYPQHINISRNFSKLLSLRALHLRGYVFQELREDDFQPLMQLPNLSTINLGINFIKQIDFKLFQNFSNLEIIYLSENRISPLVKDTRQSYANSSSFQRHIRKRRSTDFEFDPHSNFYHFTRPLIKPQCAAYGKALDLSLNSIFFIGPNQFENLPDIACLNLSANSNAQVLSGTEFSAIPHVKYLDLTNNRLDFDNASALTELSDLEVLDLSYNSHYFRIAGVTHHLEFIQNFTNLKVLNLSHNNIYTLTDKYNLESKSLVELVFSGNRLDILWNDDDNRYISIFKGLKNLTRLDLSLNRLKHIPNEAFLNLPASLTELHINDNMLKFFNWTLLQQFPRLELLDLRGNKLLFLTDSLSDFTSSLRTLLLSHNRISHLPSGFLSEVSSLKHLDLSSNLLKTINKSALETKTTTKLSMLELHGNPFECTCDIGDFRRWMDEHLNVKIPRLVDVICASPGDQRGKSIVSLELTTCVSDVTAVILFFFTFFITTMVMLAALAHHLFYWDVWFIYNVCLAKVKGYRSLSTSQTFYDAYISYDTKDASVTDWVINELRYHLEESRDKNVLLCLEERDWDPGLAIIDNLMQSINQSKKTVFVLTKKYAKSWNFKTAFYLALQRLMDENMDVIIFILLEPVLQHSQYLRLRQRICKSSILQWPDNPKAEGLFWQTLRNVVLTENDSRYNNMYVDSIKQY

[2] = Cytotoxicity against human MT4 cells assessed as reduction in cell viability measured after 4 to 5 days by celltiter-glo assay; format: cell-based; conditions: time 4-5 day
[3] = molecular target: T2, Toll-like receptor 7 (Homo sapiens, UniProt Q9NYK1); assay: Agonist activity at TLR7 in human cryopreserved PBMC assessed as induction of IFNalpha production measured after 24 hrs
T2 sequence (Q9NYK1 whole entry): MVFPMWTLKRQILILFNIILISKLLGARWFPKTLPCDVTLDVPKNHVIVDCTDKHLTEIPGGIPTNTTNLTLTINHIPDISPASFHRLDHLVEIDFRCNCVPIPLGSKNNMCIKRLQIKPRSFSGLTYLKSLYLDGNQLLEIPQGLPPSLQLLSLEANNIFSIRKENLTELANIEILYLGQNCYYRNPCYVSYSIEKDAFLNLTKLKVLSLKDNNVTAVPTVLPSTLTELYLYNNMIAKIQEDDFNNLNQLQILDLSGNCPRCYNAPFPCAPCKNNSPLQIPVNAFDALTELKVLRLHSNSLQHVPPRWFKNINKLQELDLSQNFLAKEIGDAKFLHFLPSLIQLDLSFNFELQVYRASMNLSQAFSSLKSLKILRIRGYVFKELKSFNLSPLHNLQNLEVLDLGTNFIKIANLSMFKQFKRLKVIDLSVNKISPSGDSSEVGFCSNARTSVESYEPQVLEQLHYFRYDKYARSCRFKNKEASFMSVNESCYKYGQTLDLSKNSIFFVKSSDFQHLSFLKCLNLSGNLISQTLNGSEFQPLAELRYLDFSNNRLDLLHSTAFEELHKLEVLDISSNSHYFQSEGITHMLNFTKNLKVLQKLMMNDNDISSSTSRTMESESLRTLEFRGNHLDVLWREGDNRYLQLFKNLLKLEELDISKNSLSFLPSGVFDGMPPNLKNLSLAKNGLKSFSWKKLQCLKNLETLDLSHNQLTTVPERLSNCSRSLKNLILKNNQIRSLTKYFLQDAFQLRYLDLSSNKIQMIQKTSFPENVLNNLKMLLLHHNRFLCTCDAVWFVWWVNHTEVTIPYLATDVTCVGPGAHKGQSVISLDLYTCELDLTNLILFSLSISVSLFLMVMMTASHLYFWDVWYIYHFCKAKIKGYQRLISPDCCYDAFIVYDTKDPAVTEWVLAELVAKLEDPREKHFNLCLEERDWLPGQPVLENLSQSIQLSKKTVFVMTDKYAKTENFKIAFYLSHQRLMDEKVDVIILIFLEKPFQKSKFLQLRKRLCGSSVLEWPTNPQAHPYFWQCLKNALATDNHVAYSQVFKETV
How it was run: (§1)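 Cryopreserved healthy-donor human PBMC, recovered 2 h at 37°C/5% CO2, then 100k cells/well in RPMI/10% FBS exposed 24 h at 37°C to a 10-point half-log dilution series (0.5% final DMSO). Supernatant IFNα-2a quantified by MSD electrochemiluminescence immunoassay. For the ratio, divided by the IL-12p40 EC50 from the same PBMC screen.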

[4] = Selectivity index, ratio of CC50 for human MT4 cells to EC50 for TLR8 in human cryopreserved PBMC assessed as induction of IL-12p40 production
[5] = Dissociation constant, pKa of the compound; format: physicochemical
[6] = Clearance in dog hepatic microsomes at 2 uM measured up to 60 mins in presence of NADPH generating system by LC-MS/MS analysis; format: ADME, Canis lupus familiaris, Microsome; conditions: liver microsomes
[7] = Clearance in rat hepatic microsomes at 2 uM measured up to 60 mins in presence of NADPH generating system by LC-MS/MS analysis; format: ADME, Microsome; conditions: liver microsomes
[8] = Clearance in cynomolgus monkey hepatic microsomes at 2 uM measured up to 60 mins in presence of NADPH generating system by LC-MS/MS analysis; format: ADME, Macaca fascicularis, Microsome; conditions: liver microsomes
[9] = Drug metabolism in human hepatocytes assessed as core oxidation; format: ADME, cell-based, Hepatocyte
[10] = Apparent permeability across apical to basolateral side in human Caco2 cells measured after 1 to 2 hrs by LC-MS/MS analysis; conditions: Caco-2
[11] = Clearance in human hepatic microsomes at 2 uM measured up to 60 mins in presence of NADPH generating system by LC-MS/MS analysis; format: ADME, Microsome; conditions: liver microsomes
[12] = Apparent permeability across basolateral to apical side in human Caco2 cells measured after 1 to 2 hrs by LC-MS/MS analysis; conditions: Caco-2
[13] = species: Homo sapiens; assay: Selectivity ratio of EC50 for TLR7 in human cryopreserved PBMC assessed as induction of IFNalpha production to EC50 for TLR8 in human cryopreserved PBMC assessed as induction of IL-12p40 production
How it was run: as §1, with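 “immunoassay. Normalized to 10 µM GS-9620 positive and DMSO negative controls; EC50 from 4-parameter logistic fit.” for “immunoassay.”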

EC50 [1]	EC50 [3]	Structure (SMILES)	CC50 [2]	other results
19 µM	> 50 µM	CCC[C@H](CO)Nc1nc(N)nc2cccnc12	–	–
0.79 µM	> 50 µM	CCCC[C@H](CO)Nc1nc(N)nc2cccnc12	7.8 µM	Ratio CC50/EC50 [4]: 10; pKa [5]: 6.8
0.42 µM	0.91 µM	CCCC[C@@H](CO)Nc1nc(N)nc2cccnc12	–	–
3.1 µM	5.1 µM	CCCC(C)Nc1nc(N)nc2cccnc12 (stereo unspecified)	–	–
0.43 µM	2 µM	CCC[C@@H](CO)Nc1nc(N)nc2cccnc12	–	–
3.33 µM	> 20 µM	CCCCC[C@H](CO)Nc1nc(N)nc2cccnc12	–	–
> 50 µM	> 50 µM	CCCC[C@@H](Nc1nc(N)nc2cccnc12)C(=O)O	–	–
2.4 µM	> 50 µM	CCC[C@](C)(CO)Nc1nc(N)nc2cccnc12	> 50 µM	Ratio CC50/EC50 [4]: >21
25 µM	> 50 µM	CCCC[C@H](CN)Nc1nc(N)nc2cccnc12	–	–
1.9 µM	2.2 µM	CCCCNc1nc(N)nc2cccnc12	–	–
> 50 µM	> 50 µM	CCCC[C@@H](Nc1nc(N)nc2cccnc12)C(=O)NC	–	–
36 µM	> 50 µM	CCCC[C@@H](Nc1nc(N)nc2cccnc12)C(N)=O	–	–
4.3 µM	> 50 µM	CCCC[C@H](CCO)Nc1nc(N)nc2cccnc12	–	–

Second part, the compound before the results:

Structure (SMILES)	EC50 [1]	EC50 [3]	CC50 [2]	other results
CCCC[C@](C)(CO[C@@H]1O[C@H](C(=O)O)[C@@H](O)[C@H](O)[C@H]1O)Nc1nc(N)nc2cc(F)cnc12	> 50 µM	> 50 µM	> 50 µM	–
CCCCOc1nc(N)nc2cccnc12	> 50 µM	> 50 µM	–	–
CCCC[C@@](C)(CO)Nc1nc(N)nc2cccnc12	2.4 µM	7.9 µM	26 µM	CLhep predicted at 2 µM [6]: 25 mL/min/kg; CLhep predicted at 2 µM [7]: 58.3 mL/min/kg; CLhep predicted at 2 µM [8]: 23.3 mL/min/kg; Drug metabolism [9]: Metabolite_Detected; Ratio CC50/EC50 [4]: 11; Papp A→B [10]: 32 ×10⁻⁶ cm/s; CLhep predicted at 2 µM [11]: 13.3 mL/min/kg; Papp B→A [12]: 31 ×10⁻⁶ cm/s
CCCC[C@H](CO)Nc1cc(N)nc2ccccc12	> 50 µM	> 50 µM	–	–
CCCN(CCC)C(=O)C1=Cc2ccc(-c3ccc(C(=O)N4CCCC4)cc3)cc2N=C(N)C1 [MOTOLIMOD]	1.3 µM	> 30 µM	–	–
CCCC[C@@H](CO)Nc1cc(N)nc2ccccc12	> 50 µM	> 50 µM	–	–
CCCCC(CO)(CCCC)Nc1nc(N)nc2cccnc12	> 50 µM	> 50 µM	38 µM	–
C[C@](CO)(CCCCO)Nc1nc(N)nc2cc(F)cnc12	> 50 µM	> 50 µM	> 50 µM	–
CCCC[C@H](CO)Nc1nc(N)nc2ccccc12	1.84 µM	> 50 µM	–	pKa [5]: 8.2
CCCC[C@](C)(CO)Nc1nc(N)nc2cc(Cl)cnc12	0.27 µM	> 42 µM	22 µM	CLhep predicted at 2 µM [6]: 30 mL/min/kg; CLhep predicted at 2 µM [7]: 56.7 mL/min/kg; CLhep predicted at 2 µM [8]: 23.3 mL/min/kg; CLhep predicted at 2 µM [11]: 16.7 mL/min/kg; pKa [5]: 6.4
CCCC[C@@](C)(Nc1nc(N)nc2cc(F)cnc12)C(=O)O	> 50 µM	> 50 µM	> 50 µM	–
CCCC[C@@](C)(CO)Nc1nc(N)nc2cc(F)cnc12	3.3 µM	> 50 µM	0.79 µM	Ratio CC50/EC50 [4]: 0.2
CCCC[C@](C)(CO)Nc1nc(N)nc2cc(C)cnc12	0.16 µM	> 50 µM	23 µM	Ratio EC50 [13]: > 185; CLhep predicted at 2 µM [6]: 18.3 mL/min/kg; CLhep predicted at 2 µM [7]: 63.3 mL/min/kg; CLhep predicted at 2 µM [8]: 25 mL/min/kg; Ratio CC50/EC50 [4]: 144; Papp A→B [10]: 31 ×10⁻⁶ cm/s; CLhep predicted at 2 µM [11]: 8.33 mL/min/kg; pKa [5]: 7.1; Papp B→A [12]: 29 ×10⁻⁶ cm/s
CCCC[C@](C)(CO)Nc1nc(N)nc2cccnc12	0.17 µM	15 µM	31 µM	Ratio EC50 [13]: > 80; CLhep predicted at 2 µM [6]: 23.3 mL/min/kg; CLhep predicted at 2 µM [7]: 58.3 mL/min/kg; CLhep predicted at 2 µM [8]: 21.7 mL/min/kg; Drug metabolism [9]: Metabolite_Detected; Ratio CC50/EC50 [4]: 182; Papp A→B [10]: 29 ×10⁻⁶ cm/s; CLhep predicted at 2 µM [11]: 13.3 mL/min/kg; Papp B→A [12]: 29 ×10⁻⁶ cm/s
CCCCC[C@](C)(CO)Nc1nc(N)nc2cccnc12	0.58 µM	20 µM	17 µM	Ratio CC50/EC50 [4]: 29
CCCCCC[C@](C)(CO)Nc1nc(N)nc2cccnc12	10 µM	> 50 µM	3.6 µM	Ratio CC50/EC50 [4]: 0.4
CCCC[C@@H](CO)Nc1nc(N)nc2ccccc12	0.71 µM	0.57 µM	–	–
